This passage reports yeast fitness results from the RNAGym collection of RNA variant scans (doi:10.1126/science.aae0568).

To fix the notation:
B1: tRNA (parent)
chain: GUUCCGUUGGCGUAAUGGUAACGCGUCUCCCUCCUAAGGAGAAGACUGCGGGUUCGAGUCCCGUACGGAACG

This sample holds only a part of the variants without activity.

In this data set the parent is B1. In words: yeast fitness relative to wild type (ratio to wild type); higher = fitter; tRNA-Arg(CCU), competitive growth, 37 C, YPD. In short, it runs like this:
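Variants of the tRNA-Arg(CCU) gene were chemically synthesised with a 3% per-site mutation rate across 69 sites and placed at the native genomic locus in Saccharomyces cerevisiae. Six parallel replicates of the pooled strains were competed in YPD at 37°C for 24 hours, and gene amplicons from the start and end populations were read by 100-nucleotide paired-end sequencing. Darwinian fitness relative to wild type was derived from changes in genotype frequencies. Genotypes required ≥ 100 starting reads, and estimates < 0.5 were set to 0.5.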
Regarding C5U U28A G67A, the yeast fitness is 0.545. In the case of G6A A15C C22G C33U U59G C62G it was 0.634. Consider G6A A15U, for which the yeast fitness stood at 0.628. In the case of G6A A15G it was 0.712. In the case of G6A A15C it was 0.601. For G6A C22U U35C C55A C66U, the yeast fitness was at most 0.5.

With G6A A15C C27A A37G A43G, the yeast fitness was at most 0.5. Regarding G6A C22G U35C C55G, the yeast fitness is at most 0.5. The result for C5U U16C C24U A42C A57U reads at most 0.5. The result for C5U U16G C24U reads 0.776. With G6A A45U, the yeast fitness is 0.942. In the case of C5U U16C C30A C31U it was at most 0.5.

Regarding C5U U35C A36U G38A C46A U54C G68C, the yeast fitness is at most 0.5. The result for G6A C11U U26A C33A A43G reads at most 0.5; that for C5U U16G A65C, 0.612; that for C5U U16C A20G C29A, at most 0.5.

For the variant G6A A36U A40G G44U U54C, the yeast fitness is at most 0.5.

In the case of C5U U32C G39A, the yeast fitness came out at 0.584. In the case of C5U U47A C49U A69U it was at most 0.5; in that of G6A A45U A69U, 0.826. G6A C11U U13C A43G G67U: the yeast fitness was at most 0.5. In the case of G6A A21C U28A it was at most 0.5; in that of G6A A21G U35C A70C, at most 0.5. The result for C5U U26A U59C reads 0.722; that for G6A A45C C46G C66U, at most 0.5. On to G6A C11G U35A A37U U53A A65G, for which the yeast fitness was at most 0.5.

For G6A A15C C33U G39C C62G G68C, the yeast fitness is at most 0.5. As for C5U U19G A21U C29G, the yeast fitness was at most 0.5. In the case of C5U U35C A45C it was 0.743; in that of G6A A40C, 0.967; in that of C5U U16G C34U A40G A43G C62A A69C, 0.565. The result for G6A A21G A43U A70G reads at most 0.5; that for G6A C22U C30G A36G C62U A65U, at most 0.5. In the case of G6A C11U C22G U47A C60U it was at most 0.5. In the case of G6A A57C G63A A65C A70C, the yeast fitness was at most 0.5. The result for G6A C22G U47A A65G reads at most 0.5; that for G6A A37U, 0.64. For the variant C5U U35C A36U G38A C46A U54C, the yeast fitness was determined as 0.556. With G6A A20G C29A A70U, the yeast fitness is at most 0.5. Consider G6A C11G U35A A37U A70C, for which the yeast fitness was at most 0.5. The result for C5U U16C A36G reads 0.73; that for C5U U32C C55U, 0.564; that for C5U U19G C66A, 0.531. The result for G6A A20C C55A reads 0.583; that for G6A A20C C55U, 0.568; that for C5U U19C C34U A70C, at most 0.5.

Turning to G6A A37U C62G, the yeast fitness is at most 0.5. For the variant G6A C11G U35A A37U, the yeast fitness is at most 0.5.

G6A A15G C46A: the yeast fitness turned out to be 0.557. In the case of C5U U28G it was 0.71.

On to C5U U28C, for which the yeast fitness came out at 0.976.

For C5U U28A, the yeast fitness came out at 0.864. The result for G6A C11U A40G reads at most 0.5. G6A C11U U13C C27G: the yeast fitness stood at 0.507. In the case of G6A A20U U53A G58A it was 0.538; in that of G6A A14G G17C, at most 0.5; in that of C5U U26A A65U G68U, 0.548. The result for G6A A15C C29U reads at most 0.5. Turning to C5U U54A A69U, the yeast fitness is at most 0.5. For C5U U26A U54C, the yeast fitness turned out to be 0.644. Turning to G6A C22U C34G G56C, the yeast fitness is 0.693.

For G6A C11A A14C U19C G23A U32A A42C, the yeast fitness turned out to be 0.532. Take G6A A15G C30A A57G: the yeast fitness was at most 0.5. In the case of G6A A14C A42U C62A C66U, the yeast fitness was at most 0.5. The result for G6A A14C C24U G50A A57U A70U reads 0.745; that for G6A A65C A70U, 0.712. In the case of C5U U28A G41A C66U it was 0.542; in that of C5U U26G A43C C62G G63A C66G A69G, 0.549; in that of G6A C22U C33U A36U A43C C60U C61G A70G, at most 0.5. For the variant G6A C11A C46A A57G, the yeast fitness is at most 0.5. The result for C5U U16C C22G C29G reads at most 0.5; that for C5U U28A C34U C61U, at most 0.5. Turning to G6A A14G A15G A20C U64A G67A, the yeast fitness was at most 0.5. In the case of G6A A20C C66U it was 0.889; in that of G6A C22U C33A C55U C61A, at most 0.5; in that of C5U U26A A43U, 0.715. In the case of G6A A36G C60G C66U it was at most 0.5; in that of C5U U19A G25C C29A A43U, at most 0.5. Regarding G6A A14G, the yeast fitness turned out to be 0.844. The result for G6A C24A A43C G52C C66G A69G reads at most 0.5; that for C5U U59A, 0.886. The result for C5U U59C reads 0.946. With G6A A43C, the yeast fitness amounted to 0.779. In the case of G6A A43U, the yeast fitness was 0.747. The result for G6A A42C C62A reads 0.97; that for C5U U54A, 0.699; that for C5U U54C, 0.805. On to C5U U54G, for which the yeast fitness amounted to 0.647. For the variant G6A A15C A36C A42U C55G C61U, the yeast fitness is at most 0.5. In the case of C5U U35C A43U A70G it was at most 0.5. G6A A20G A37G G50A: the yeast fitness was at most 0.5. In the case of G6A C11U C30U G67A it was at most 0.5; in that of G6A C11U U13C A70G, at most 0.5; in that of G6A A37C A42C A69C, at most 0.5.

G6A C11A A45U U59G: the yeast fitness is at most 0.5. In the case of G6A C22G U47A G67U A70C it was at most 0.5. Regarding G6A C11U A70C, the yeast fitness stood at 0.578. In the case of G6A A20G C24U A40G A43G it was at most 0.5; in that of G6A A14G A36G A45U, 0.574; in that of C5U U19C A69G, 0.706. With G6A A21G U32C U59G C66U A70C, the yeast fitness was at most 0.5. For the variant C5U U19G A21U C29G C61G, the yeast fitness is at most 0.5. In the case of G6A A45C C46G it was 0.617; in that of G6A A21G C55U G56A, at most 0.5. For G6A A45U G51A, the yeast fitness was at most 0.5.

For C5U U16A G38A A42G, the yeast fitness was at most 0.5. For G6A A14G C22G, the yeast fitness was at most 0.5.

Consider C5U U35G, for which the yeast fitness was determined as 0.592. For the variant C5U U35A, the yeast fitness amounted to 0.615.

For the variant C5U U26G C49G, the yeast fitness was at most 0.5. For G6A C11A A15G C49G G51C G68A, the yeast fitness is at most 0.5. G6A A45G A69C: the yeast fitness came to 0.748. As for G6A C11A A40G G56C C61G A70U, the yeast fitness is at most 0.5.

G6A A43U C46A: the yeast fitness was 0.649. The result for G6A A37G U53G reads at most 0.5; that for C5U U28G C49A, at most 0.5. Regarding G6A C11G C22G U54A, the yeast fitness is at most 0.5. In the case of C5U U19G G23A it was at most 0.5. In the case of G6A A14G C46G C62G it was at most 0.5; in that of C5U U47C U54C C55G, at most 0.5; in that of G6A C22U C29G, at most 0.5.

As for C5U U32A G50A, the yeast fitness stood at 0.581.

Consider G6A A20G C30U C55U, for which the yeast fitness was at most 0.5. For C5U U28C C29G C49U, the yeast fitness is at most 0.5. In the case of G6A A14C A40U A43G G48A it was 0.607; in that of G6A A20U C29G C49G G63C, at most 0.5; in that of C5U U19A A40C C49G C55G A69U, at most 0.5. As to G6A C22U, the yeast fitness is 0.757.

Consider G6A A20C A70G, for which the yeast fitness came to 0.718. For C5U U32C A45G C46A, the yeast fitness worked out at 0.602. For the variant G6A A14G C33A, the yeast fitness was at most 0.5.

As to G6A A21C U47A G58A A65C, the yeast fitness is at most 0.5.

For G6A A21U, the yeast fitness amounted to 0.659. In the case of G6A A21C it was 0.84; in that of C5U U16A G23A C49U, at most 0.5; in that of G6A A14U C30U A69U, at most 0.5. The result for C5U U16G U64C reads 0.932. The result for C5U U28A G41A U54C reads at most 0.5; that for G6A A20U C27A, at most 0.5; that for G6A A21G A37C A57C, at most 0.5. In the case of C5U U26A A69C, the yeast fitness amounted to 0.78. In the case of C5U U19G C46U A69C it was at most 0.5; in that of G6A A40U G56C, at most 0.5; in that of G6A A14G G18A A42C, 0.618. In the case of G6A A14U C33G it was at most 0.5; in that of G6A A15G C30A G67A, at most 0.5.

As to C5U U26A A65G, the yeast fitness was 0.739. In the case of G6A A20C C61U it was 0.663; in that of G6A A20C C61A, at most 0.5. In the case of G6A A14U G48A it was 0.547. For C5U U35C U54C C55A, the yeast fitness was at most 0.5. The result for G6A C11U C22U reads 0.566; that for G6A A15C G23U, at most 0.5. In the case of C5U U59G C61G it was 0.606; in that of G6A A15C A20U C29U, at most 0.5; in that of G6A A14U G23U, at most 0.5. For G6A A45U C49U, the yeast fitness was determined as 0.564. For the variant G6A C22A U35A C49G G63C, the yeast fitness is at most 0.5. As for G6A A15U A20G, the yeast fitness is at most 0.5.

G6A A15C A20U C61G: the yeast fitness is 0.565. For C5U U28G A45C C66U, the yeast fitness came out at 0.599. In the case of G6A C11A C24G A42U it was at most 0.5. For the variant G6A A65U, the yeast fitness turned out to be 0.925. In the case of G6A A65G it was 0.88; in that of C5U U19A A20U G48A C60A, at most 0.5. The result for C5U U28G A42C reads at most 0.5. In the case of G6A A36G it was 0.89.
